For data set [1], the target named is T1, Oxysterols receptor LXR-beta (Homo sapiens, UniProt P55055).
T1 sequence (P55055 whole entry): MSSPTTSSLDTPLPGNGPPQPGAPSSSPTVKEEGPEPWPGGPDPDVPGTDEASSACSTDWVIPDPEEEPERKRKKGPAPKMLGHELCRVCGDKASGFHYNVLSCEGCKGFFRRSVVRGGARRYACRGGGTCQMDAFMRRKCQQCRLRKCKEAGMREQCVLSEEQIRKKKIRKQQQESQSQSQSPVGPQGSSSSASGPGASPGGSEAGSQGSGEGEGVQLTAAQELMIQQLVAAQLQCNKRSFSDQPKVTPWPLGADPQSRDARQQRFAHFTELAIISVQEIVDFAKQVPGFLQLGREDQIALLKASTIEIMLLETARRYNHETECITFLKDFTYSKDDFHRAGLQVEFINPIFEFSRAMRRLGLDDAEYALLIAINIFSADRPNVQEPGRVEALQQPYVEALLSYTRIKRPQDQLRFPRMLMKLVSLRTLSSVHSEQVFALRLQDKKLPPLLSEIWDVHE
The data set is described as follows: Agonist activity at LXRbeta (unknown origin) expressed in African green monkey CV1 cells. Type of data set: cell-based.

The next data set has as its target T2, PXR (NR1I2) (Homo sapiens, UniProt O75469).
T2 sequence (O75469 whole entry): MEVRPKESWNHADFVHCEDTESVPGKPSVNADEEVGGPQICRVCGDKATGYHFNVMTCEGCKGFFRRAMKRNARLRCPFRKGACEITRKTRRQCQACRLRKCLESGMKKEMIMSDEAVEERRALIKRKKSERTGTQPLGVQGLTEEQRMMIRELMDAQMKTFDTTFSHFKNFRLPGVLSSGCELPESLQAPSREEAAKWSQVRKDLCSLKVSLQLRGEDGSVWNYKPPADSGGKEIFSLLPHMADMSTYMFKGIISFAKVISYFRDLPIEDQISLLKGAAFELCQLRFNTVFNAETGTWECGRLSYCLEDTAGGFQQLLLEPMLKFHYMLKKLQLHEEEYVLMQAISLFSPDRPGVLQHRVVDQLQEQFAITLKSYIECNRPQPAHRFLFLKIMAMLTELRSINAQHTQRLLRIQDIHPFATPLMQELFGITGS
Kind of data set: Transactivation of PXR in human HepG2 cells relative to rifampicin. Format: ADME, cell-based. The settings on record: read-out: %max.

Data set [2] concerns the target T3, Oxysterols receptor LXR-alpha (Homo sapiens) (UniProt Q13133).
T3 sequence (whole entry): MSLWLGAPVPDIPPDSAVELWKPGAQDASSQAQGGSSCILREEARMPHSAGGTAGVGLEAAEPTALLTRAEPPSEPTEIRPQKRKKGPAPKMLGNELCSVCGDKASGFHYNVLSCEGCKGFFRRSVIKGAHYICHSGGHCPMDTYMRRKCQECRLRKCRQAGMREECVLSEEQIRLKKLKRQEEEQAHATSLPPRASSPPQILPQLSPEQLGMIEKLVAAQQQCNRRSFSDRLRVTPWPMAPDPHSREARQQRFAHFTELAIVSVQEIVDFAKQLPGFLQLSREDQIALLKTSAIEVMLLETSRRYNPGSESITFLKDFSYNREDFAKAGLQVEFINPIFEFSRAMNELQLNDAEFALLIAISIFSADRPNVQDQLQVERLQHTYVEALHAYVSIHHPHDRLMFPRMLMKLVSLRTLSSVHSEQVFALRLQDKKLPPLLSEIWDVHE
Kind of data set: Agonist activity at LXRalpha (unknown origin) expressed in African green monkey CV1 cells relative to T0901317. Type of data set: cell-based.

The target of data set [3] is T4, Nuclear receptor subfamily 1 group I member 2 (Homo sapiens, UniProt O75469).
T4 sequence (O75469 whole entry): T2 sequence (O75469 whole entry)
The data set is described as follows: Transactivation of PXR in human HepG2 cells. Type of data set: ADME, cell-based.

Data set [4] has as its target T5, Oxysterols receptor LXR-alpha (Homo sapiens, UniProt Q13133).
T5 sequence (Q13133 whole entry): T3 sequence (whole entry)
The data set is described as follows: Agonist activity at LXRalpha (unknown origin) expressed in African green monkey CV1 cells. Type of data set: cell-based.

Data set [5] has as its target T6, Oxysterols receptor LXR-beta (Homo sapiens) (UniProt P55055).
T6 sequence (whole entry): T1 sequence (P55055 whole entry)
The data set is described as follows: Agonist activity at LXRbeta (unknown origin) expressed in African green monkey CV1 cells relative to T0901317. Format: cell-based.

A short description of data set [6]: Permeability in human Caco2 cells. Format: ADME, cell-based. The settings on record: Caco-2, read-out: permeability. The procedure, abridged: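 Caco-2 monolayer permeability, reported as permeation coefficient in nm/s; an efflux ratio was also determined.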

As for `O=S(=O)(c1ccc(F)cc1)[C@@]1(c2ccc(C(O)(C(F)(F)F)C(F)(F)F)cc2)CCNC1`, the values for the EC50 in data set [1], in data set [3] and in data set [4] were above 7500 nM, 434 nM and 2920 nM, respectively. The Emax at PXR (NR1I2) was 110%. Besides, the %max in data set [2] turned out to be 58%.

On to `COC(=O)N1CCC(c2ccc(C(O)(C(F)(F)F)C(F)(F)F)cc2)(S(=O)(=O)c2ccc(F)cc2)C1` (racemic), for which the 50% effective concentration (EC50) in data set [1] worked out at 1900 nM; in data set [4] it was 408 nM. In addition, the %max was found to be 62% in data set [2] and 39% in data set [5].

Take `O=C(O)[C@H]1CC[C@H](C(=O)N2CC[C@](c3ccc(C(O)(C(F)(F)F)C(F)(F)F)cc3)(S(=O)(=O)c3ccc(F)cc3)C2)CC1`: the concentration giving a half-maximal response (EC50) in data set [1] was above 7500 nM; in data set [3], above 50000 nM; in data set [4], above 3750 nM. The Emax on PXR (NR1I2) was 11%. Also, in data set [6], the Papp is below 1.5 ×10⁻⁶ cm/s.

Values taken from ChEMBL document CHEMBL4339200, “Structure-based Discovery of Phenyl (3-Phenylpyrrolidin-3-yl)sulfones as Selective, Orally Active RORγt Inverse Agonists” (ACS Med Chem Lett, 2019).
